Source: ChEMBL document CHEMBL1800017, “Resorcylic acid lactones with cytotoxic and NF-κB inhibitory activities and their structure-activity relationships” (J Nat Prod, 2011)
The source made the active and inactive calls. No cut-off for these calls is given here.

Legend:
HT-29 [1] = assay: Cytotoxicity against human HT-29 cells after 72 hrs by MTS assay; format: functional, cell-based; settings: HT-29, 72 h
How it was run: (§1)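 Cells were grown in RPMI 1640 with 10% FBS, penicillin and streptomycin. They were plated at 2500 (HT-29) or 5000 (MDA-MB-435) cells/well and preincubated 16 h at 37 °C in 5% CO2. Test substance was added at final 25, 5, 1, 0.2 and 0.04 µg/mL for 72 h. Read-out was MTS. IC50 is the concentration giving 50% reduction in proliferation versus untreated controls.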

MCF7 = assay: Cytotoxicity against human MCF7 cells after 72 hrs by MTS assay; format: functional, cell-based; settings: MCF7, 72 h
How it was run: (§2)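 Continuous 72 h exposure with MTS read-out. IC50 is the concentration reducing cellular proliferation by 50% relative to untreated controls.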

NCI-H460 = assay: Cytotoxicity against human H460 cells after 72 hrs by MTS assay; format: functional, cell-based; how it was run: as §2
SF-268 = assay: Cytotoxicity against human SF268 cells after 72 hrs by MTS assay; format: functional, cell-based; how it was run: as §2
MDA-MB-435 = assay: Cytotoxicity against human MDA-MB-435 cells after 72 hrs by MTS assay; format: functional, cell-based; settings: MDA-MB-435, 72 h; how it was run: as §1
Staphylococcus aureus = assay: Antimicrobial activity against Staphylococcus aureus by agar plate diffusion assay; format: functional
How it was run: (§3)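 Agar plate diffusion. Overnight cultures of each organism were seeded into molten LB or Middlebrook 7H9 medium with 1% glycerol and 1.5% agar, held at 50 °C, and poured as plates. Samples in 10 µL MeOH were spotted onto the surface and tested up to 500 µg/mL. Positive controls were penicillin G, novobiocin and streptomycin. Plates were incubated overnight at 37 °C.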

[2] = test system: Mycolicibacterium smegmatis; assay: Antimicrobial activity against Mycobacterium smegmatis by agar plate diffusion assay; format: functional; how it was run: as §3
Bacillus subtilis = assay: Antimicrobial activity against Bacillus subtilis by agar plate diffusion assay; format: functional; how it was run: as §3
Transcription factor p65 = Transcription factor p65 (Homo sapiens, UniProt Q04206); assay: Inhibition of NFkappa p65 isolated from nuclear extract of human HeLa cells by ELISA; format: cell-free
Escherichia coli [3] = assay: Antimicrobial activity against Escherichia coli by agar plate diffusion assay; format: functional; how it was run: as §3
HT-29 [4] = assay: Inhibition of mitochondrial membrane potential in human HT-29 cells using JC1 dye staining by fluorescence plate reader assay; format: functional, cell-based
How it was run: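 HT-29 cells exposed to a range of test concentrations, then loaded with JC-1 dye and washed to remove unbound stain. Fluorescence read for monomers (ex 485/em 530 nm, apoptotic) and aggregates (ex 560/em 595 nm, healthy). Staurosporine positive control. Triplicate measurements, at least two independent experiments; IC50 reported.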

Escherichia coli [5] = assay: Antimicrobial activity against Escherichia coli at 100 ug/mL by agar plate diffusion assay; format: functional, organism-based
How it was run: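 Agar plate diffusion: overnight E. coli culture seeded into molten LB or Middlebrook 7H9 medium with 1% glycerol and 1.5% agar, held at 50 °C, then poured as assay plates. Samples dissolved in 10 µL MeOH were applied to the plate surface, and controls were treated the same way. Plates were incubated overnight at 37 °C.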

Transcription factor p65, sequence (Q04206 whole entry, the tested form may be a part): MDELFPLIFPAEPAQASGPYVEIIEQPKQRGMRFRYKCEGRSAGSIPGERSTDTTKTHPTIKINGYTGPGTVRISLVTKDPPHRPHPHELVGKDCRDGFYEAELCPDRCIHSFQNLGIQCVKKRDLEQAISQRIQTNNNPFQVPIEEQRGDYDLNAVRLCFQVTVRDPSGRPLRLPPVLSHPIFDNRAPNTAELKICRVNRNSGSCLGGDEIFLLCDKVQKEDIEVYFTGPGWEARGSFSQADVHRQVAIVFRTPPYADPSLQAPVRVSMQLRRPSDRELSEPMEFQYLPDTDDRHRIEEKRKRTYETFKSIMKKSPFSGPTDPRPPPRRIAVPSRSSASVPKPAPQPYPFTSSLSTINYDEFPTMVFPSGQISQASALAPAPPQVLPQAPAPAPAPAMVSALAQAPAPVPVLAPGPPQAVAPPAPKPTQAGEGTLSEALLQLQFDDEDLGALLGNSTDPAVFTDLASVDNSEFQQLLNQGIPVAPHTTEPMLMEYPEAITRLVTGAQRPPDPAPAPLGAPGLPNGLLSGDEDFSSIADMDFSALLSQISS

Row | SMILES | IC50 (HT-29 [1]) | IC50 (MCF7) | IC50 (NCI-H460; Homo sapiens, NCI-H460, 72 h) | IC50 (SF-268; Homo sapiens, SF-268, 72 h) | IC50 (MDA-MB-435) | MIC [2] | IC50 (Transcription factor p65) | further results
1 | COc1cc(O)c2c(c1)/C=C/C[C@H](O)[C@H](O)[C@H](O)/C=C/C[C@H](C)OC2=O | > 25 µM | > 100 µM | > 100 µM | > 100 µM | > 25 µM | > 500 µg/mL | > 50 µM | MIC (Staphylococcus aureus): > 500 µg/mL; MIC (Bacillus subtilis): > 500 µg/mL
2 | C[C@H]1CCC[C@H](O)CCCCCc2cc(O)cc(O)c2C(=O)O1 [ZERANOL] |  | > 50 µM | > 50 µM | > 50 µM |  |  |  | 
3 | COc1cc(O)c2c(c1)/C=C/C[C@H](O)[C@H](O)C(=O)CCC[C@H](C)OC2=O | > 50 µM | > 50 µM | > 25 µM | > 50 µM | > 50 µM | > 500 µg/mL | > 50 µM | MIC (Escherichia coli [3]): > 500 µg/mL; MIC (Staphylococcus aureus): > 500 µg/mL; MIC (Bacillus subtilis): > 500 µg/mL
4 | COC(=O)[C@H]1[C@@H](O)[C@@]2(O)c3c(OC)cc(O[C@@H]4O[C@@H]([C@H](O)CO)CO[C@H]4OC)cc3O[C@@]2(c2ccc(OC)cc2)[C@@H]1c1ccccc1 [SILVESTROL] | 0.004 µM |  |  |  | 0.006 µM |  |  | 
5 | C[C@H]1CCC[C@@H](O)CCCCCc2cc(O)cc(O)c2C(=O)O1 (stereo in doubt; 10) [TALERANOL] |  | > 25 µM | 15.4 µM | > 50 µM |  |  |  | 
6 | COc1cc(O)c2c(c1)/C=C/C[C@H](O)[C@H](O)C(=O)/C=C\C[C@H](C)OC2=O | 3.6 µM | 3.8 µM | 1.2 µM | 5.1 µM | 3.3 µM | > 500 µg/mL | 0.25 µM | MIC (Escherichia coli [3]): > 500 µg/mL; MIC (Bacillus subtilis): > 500 µg/mL
7 | C[C@H]1C/C=C\C(=O)[C@@H](O)[C@@H](O)C/C=C/c2cc(O)cc(O)c2C(=O)O1 | 11.5 µM | 10.3 µM | 4.1 µM | 8.9 µM | 15.8 µM | > 500 µg/mL | 0.75 µM | MIC (Escherichia coli [3]): > 500 µg/mL; MIC (Staphylococcus aureus): > 500 µg/mL; MIC (Bacillus subtilis): > 500 µg/mL
8 | C[C@H]1CCCC(=O)CCC/C=C/c2cc(O)cc(O)c2C(=O)O1 [ZEARALENONE] |  | > 25 µM | > 25 µM | > 50 µM |  |  |  | 
9 | C[C@H]1CCCC(=O)CCCCCc2cc(O)cc(O)c2C(=O)O1 [ZEARALANONE] |  | > 25 µM | > 25 µM | > 50 µM |  |  |  | 
10 | CN[C@@H]1C[C@H]2O[C@@](C)([C@@H]1OC)n1c3ccccc3c3c4c(c5c6ccccc6n2c5c31)C(=O)NC4 [STAUROSPORINE] |  |  |  |  |  |  |  | IC50 (HT-29 [4]): 0.0025 µM
11 | C[C@H]1CCC[C@@H](O)CCCCCc2cc(O)cc(O)c2C(=O)O1 (stereo in doubt; 12) [TALERANOL] |  |  |  |  |  |  |  | IC50 (NCI-H460; nci-h460): 9.5 µM; IC50 (SF-268; sf-268): > 25 µM
12 | CC[C@@]1(O)C(=O)OCc2c1cc1n(c2=O)Cc2cc3ccccc3nc2-1 [CAMPTOTHECIN] |  | 0.07 µM | < 0.01 µM | 0.04 µM |  |  |  | 
13 | COc1cc(O)c2c(c1)/C=C/C[C@H](O)[C@H](O)[C@@H](O)/C=C/C[C@H](C)OC2=O [ZEAENOL] | > 25 µM | > 100 µM | > 100 µM | > 100 µM | > 25 µM | > 500 µg/mL | > 50 µM | MIC (Escherichia coli [3]): > 500 µg/mL
14 | COc1cc(O)c2c(c1)/C=C/C[C@H](O)[C@H](O)C(=O)/C=C/C[C@H](C)OC2=O | 4.4 µM | 4.9 µM |  | 5.6 µM | 5.5 µM | > 500 µg/mL | 11.5 µM | MIC (Staphylococcus aureus): > 500 µg/mL
15 | COc1cc(O)c2c(c1)[C@H]1O[C@@H]1C[C@H](O)[C@H](O)C(=O)/C=C\C[C@H](C)OC2=O [HYPOTHEMYCIN] |  | 16.3 µM | 4.3 µM | 12.7 µM |  |  |  | 
16 | CC1(C)S[C@@H]2[C@H](NC(=O)Cc3ccccc3)C(=O)N2[C@H]1C(=O)O |  |  |  |  |  |  |  | inhibition (Escherichia coli [5]): Active
